Values joined by “and” are separate entries in the source; they are usually repeats but may differ in a detail not shown here. Identical values can stand only once.
Legend:
[1] = target: T1, Prostaglandin G/H synthase 1 (Ovis aries, UniProt P05979); assay: Inhibition of ovine COX1 by colorimetric assay
T1 sequence (P05979 whole entry): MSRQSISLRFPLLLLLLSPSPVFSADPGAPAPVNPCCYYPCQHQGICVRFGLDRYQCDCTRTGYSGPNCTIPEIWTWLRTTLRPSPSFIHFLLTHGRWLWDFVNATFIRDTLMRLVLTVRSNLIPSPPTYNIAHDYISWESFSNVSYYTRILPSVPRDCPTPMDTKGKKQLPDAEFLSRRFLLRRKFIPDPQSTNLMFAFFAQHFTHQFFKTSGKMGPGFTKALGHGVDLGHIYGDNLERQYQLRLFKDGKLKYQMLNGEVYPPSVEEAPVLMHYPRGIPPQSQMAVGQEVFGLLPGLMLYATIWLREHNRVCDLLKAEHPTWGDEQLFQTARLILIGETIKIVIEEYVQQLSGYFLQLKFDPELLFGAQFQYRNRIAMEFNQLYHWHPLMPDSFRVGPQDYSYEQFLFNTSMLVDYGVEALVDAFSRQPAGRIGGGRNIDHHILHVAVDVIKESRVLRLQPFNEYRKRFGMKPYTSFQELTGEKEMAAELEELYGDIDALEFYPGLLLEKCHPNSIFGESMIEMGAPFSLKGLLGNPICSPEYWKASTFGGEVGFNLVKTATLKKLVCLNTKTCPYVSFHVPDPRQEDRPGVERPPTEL
How it was run: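 Colorimetric ovine COX inhibitor screening kit, run per the supplier's protocol. Each experiment was done at least four times and reported as mean ± SEM.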

[2] = target: ATP-dependent translocase ABCB1 (Homo sapiens, UniProt P08183); assay: Inhibition of human recombinant P-glycoprotein after 40 mins by Pgp-Glo assay
ATP-dependent translocase ABCB1, sequence (P08183 whole entry): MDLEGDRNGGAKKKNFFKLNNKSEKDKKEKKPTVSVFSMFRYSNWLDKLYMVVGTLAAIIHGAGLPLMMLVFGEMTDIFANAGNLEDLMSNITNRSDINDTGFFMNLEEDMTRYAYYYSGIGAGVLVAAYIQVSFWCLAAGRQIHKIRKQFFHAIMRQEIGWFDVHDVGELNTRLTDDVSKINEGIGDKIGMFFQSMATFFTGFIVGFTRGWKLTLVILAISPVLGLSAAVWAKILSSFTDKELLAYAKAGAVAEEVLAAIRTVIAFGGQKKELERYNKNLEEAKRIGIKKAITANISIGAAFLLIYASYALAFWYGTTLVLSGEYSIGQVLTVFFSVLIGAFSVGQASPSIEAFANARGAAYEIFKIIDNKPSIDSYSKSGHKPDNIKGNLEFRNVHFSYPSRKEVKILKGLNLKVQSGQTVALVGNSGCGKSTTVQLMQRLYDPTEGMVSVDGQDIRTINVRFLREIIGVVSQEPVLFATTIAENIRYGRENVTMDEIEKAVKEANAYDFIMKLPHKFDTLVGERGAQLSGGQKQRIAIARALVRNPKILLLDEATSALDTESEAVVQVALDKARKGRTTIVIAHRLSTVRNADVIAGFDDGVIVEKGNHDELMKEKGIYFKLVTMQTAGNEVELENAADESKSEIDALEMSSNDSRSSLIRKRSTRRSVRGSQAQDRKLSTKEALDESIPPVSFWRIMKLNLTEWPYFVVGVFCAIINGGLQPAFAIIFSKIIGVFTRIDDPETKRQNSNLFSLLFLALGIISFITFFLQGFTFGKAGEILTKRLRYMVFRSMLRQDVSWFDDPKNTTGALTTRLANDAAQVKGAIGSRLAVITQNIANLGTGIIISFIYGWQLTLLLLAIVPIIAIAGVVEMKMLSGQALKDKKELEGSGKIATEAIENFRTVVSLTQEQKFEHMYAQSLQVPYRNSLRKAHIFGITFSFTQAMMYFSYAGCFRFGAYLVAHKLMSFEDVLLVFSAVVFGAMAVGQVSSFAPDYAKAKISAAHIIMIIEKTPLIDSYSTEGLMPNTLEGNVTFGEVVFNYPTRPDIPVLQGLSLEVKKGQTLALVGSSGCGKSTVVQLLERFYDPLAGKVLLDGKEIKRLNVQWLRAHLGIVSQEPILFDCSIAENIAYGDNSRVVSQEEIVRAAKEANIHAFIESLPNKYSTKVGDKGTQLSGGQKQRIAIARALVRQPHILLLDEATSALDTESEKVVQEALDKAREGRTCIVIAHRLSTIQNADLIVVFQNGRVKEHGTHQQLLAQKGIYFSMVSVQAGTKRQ
How it was run: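 Recombinant human P-gp membranes were incubated with test compound (dilution series, 0.781–200 μM) and 5 mM MgATP at 37 °C for 40 min. ATP detection buffer was added and luminescence developed at room temperature for 20 min. IC50 was fitted to concentration–luminescence data by nonlinear least squares.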

[3] = target: Multidrug resistance-associated protein 1 (Homo sapiens, UniProt P33527); assay: Inhibition of human MRP1 in human T98G cells assessed as potentiation of doxorubicin induced cytotoxicity at 50 uM pre-incubated for 2 hrs before doxorubicin addition and measured 4 days after doxorubicin exposure by MTT assay relative to untreated control; assay type: cell-based; conditions: 96 h
Multidrug resistance-associated protein 1, sequence (P33527 whole entry): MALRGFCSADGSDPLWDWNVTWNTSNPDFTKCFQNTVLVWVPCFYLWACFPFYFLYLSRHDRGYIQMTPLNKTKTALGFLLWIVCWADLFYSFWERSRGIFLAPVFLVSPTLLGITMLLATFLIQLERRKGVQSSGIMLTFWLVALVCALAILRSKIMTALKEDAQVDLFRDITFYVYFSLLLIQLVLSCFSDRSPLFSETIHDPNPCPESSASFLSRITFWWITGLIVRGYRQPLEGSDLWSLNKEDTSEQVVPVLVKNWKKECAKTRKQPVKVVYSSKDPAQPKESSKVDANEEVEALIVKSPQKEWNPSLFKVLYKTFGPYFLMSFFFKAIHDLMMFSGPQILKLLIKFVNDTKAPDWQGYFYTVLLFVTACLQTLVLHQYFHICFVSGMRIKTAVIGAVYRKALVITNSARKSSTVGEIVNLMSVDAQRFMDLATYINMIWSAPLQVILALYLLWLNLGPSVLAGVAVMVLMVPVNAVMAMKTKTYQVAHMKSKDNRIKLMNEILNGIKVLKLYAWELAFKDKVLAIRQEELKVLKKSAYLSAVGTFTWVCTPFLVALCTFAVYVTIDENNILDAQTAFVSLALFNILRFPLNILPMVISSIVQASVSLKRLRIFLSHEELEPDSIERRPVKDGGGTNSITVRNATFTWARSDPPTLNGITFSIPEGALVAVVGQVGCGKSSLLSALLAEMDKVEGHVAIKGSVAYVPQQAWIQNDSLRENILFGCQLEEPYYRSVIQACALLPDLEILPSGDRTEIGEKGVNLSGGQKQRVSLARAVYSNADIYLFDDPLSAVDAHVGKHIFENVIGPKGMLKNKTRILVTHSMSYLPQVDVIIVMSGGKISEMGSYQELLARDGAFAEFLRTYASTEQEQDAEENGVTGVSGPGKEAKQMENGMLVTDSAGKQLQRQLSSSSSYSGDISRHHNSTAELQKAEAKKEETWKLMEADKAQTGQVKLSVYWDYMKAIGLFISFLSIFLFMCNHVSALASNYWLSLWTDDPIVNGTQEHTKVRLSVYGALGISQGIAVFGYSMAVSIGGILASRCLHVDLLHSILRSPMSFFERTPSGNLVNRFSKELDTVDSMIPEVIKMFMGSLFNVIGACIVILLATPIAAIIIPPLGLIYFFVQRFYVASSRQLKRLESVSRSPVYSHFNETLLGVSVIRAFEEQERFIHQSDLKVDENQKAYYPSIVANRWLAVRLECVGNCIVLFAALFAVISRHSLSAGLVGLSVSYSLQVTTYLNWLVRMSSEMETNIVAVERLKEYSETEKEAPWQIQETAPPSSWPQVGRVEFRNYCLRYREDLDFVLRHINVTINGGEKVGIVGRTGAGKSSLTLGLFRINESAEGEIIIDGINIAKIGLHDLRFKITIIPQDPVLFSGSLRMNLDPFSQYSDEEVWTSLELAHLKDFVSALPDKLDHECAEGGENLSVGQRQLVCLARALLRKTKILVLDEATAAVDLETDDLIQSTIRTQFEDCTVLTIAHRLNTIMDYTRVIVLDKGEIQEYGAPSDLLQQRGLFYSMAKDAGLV

[4] = system: T98G; assay: Cytotoxicity against human T98G cells assessed as inhibition of cell growth at 1 uM by MTT assay; assay type: functional; conditions: read-out: GI

| Compound | IC50 [1] | IC50 [2] | inhibition (INH) [3] | inhibition of growth at 1 µM [4] |
| --- | --- | --- | --- | --- |
| Cc1c(CC(=O)O)c2ccccc2n1C(=O)c1ccc(Cl)cc1 | 0.01 µM | 20 µM | – | – |
| CCc1c(CC(=O)O)c2ccccc2n1C(=O)c1ccc(Cl)cc1 | > 400 µM | 20 µM | Active | – |
| O=C(O)Cc1c(-c2ccccc2)n(C(=O)c2ccc(Cl)cc2)c2ccccc12 | > 400 µM | 18 µM | Active | – |
| CCc1cccc2c(CC(=O)O)cn(C(=O)c3ccc(Cl)cc3)c12 | > 400 µM | 17 µM | Not Active | – |
| COc1cccc2c1C(=O)c1c(O)c3c(c(O)c1C2=O)C[C@@](O)(C(=O)CO)C[C@@H]3O[C@H]1C[C@H](N)[C@H](O)[C@H](C)O1 [DOXORUBICIN] | – | – | – | 40% |

Continued, in another order:

| IC50 [1] | IC50 [2] | Compound | inhibition (INH) [3] | inhibition of growth at 1 µM [4] |
| --- | --- | --- | --- | --- |
| > 400 µM | 15 µM | COc1cccc2c(CC(=O)O)c(C)n(C(=O)c3ccc(Cl)cc3)c12 | Active | – |
| > 200 µM | 9.8 µM | COc1ccc2c(CC(=O)O)c(C)n(C(=O)c3ccc(Cl)cc3)c2c1 | – | – |
| – | 32 µM and 28 µM | COc1ccc2c(c1)c(CC(=O)O)c(C)n2C(=O)c1ccc(Cl)cc1 [INDOMETHACIN] | – | – |
